From PMC3229844 (Chemmedchem, 2011)
Where two headings read alike, the source gives them in different places. Each block holds one molecule with its values, some of them ahead of it. Square brackets hold non-standard residues; d marks the D form. Side chains are listed from the residue outwards. Peptide text beside a SMILES is read from it. * marks the point of attachment. DOTA = O=C(O)CN1CCN(CC(=O)O)CCN(CC(=O)*)CCN(CC(=O)O)CC1; 2Nal = N[C@@H](Cc1ccc2ccccc2c1)C(=O)O; dNMeOrn = CN[C@H](CCCN)C(=O)O; 4Amb = NCc1ccc(C(=O)O)cc1

Tests used:
CXCR4 [1] = molecular target: T1, CXCR4 (Homo sapiens, UniProt P61073); assay type: binding; settings: Table 1; mean±SD of three experiments except values greater than 100 nM
[2] = Biodistribution of [68Ga]2 c in OH1 tumor-bearing nude mice; assay type: in vivo; settings: nude, mouse, tumor / muscle, total radioactivity, Tumor/Muscle ratio, Blockade, 1 h p.i. (n=4), in the presence of 50 μg cyclo-(D-Tyr 1-Arg 2-Arg 3-Nal 4-Gly 5), OH1 mice
Outline: (§1)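 Tracer: 68Ga-labeled test compound, given alone or co-injected with 50 μg competitor, in nude mice bearing OH-1 human small-cell lung cancer xenografts. Animals were sampled at 60 and 120 min post-injection. Organ and tumour activity was expressed as %ID g−1, and tumour/muscle ratios were derived.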

[3] = test system: OH-1 human small-cell lung cancer xenografts; experiment: as above; assay type: in vivo
Outline: as §1

[4] = test system: OH-1 human small-cell lung cancer xenografts; experiment: PET imaging of CXCR4 expression in tumor-bearing nude mice; assay type: in vivo
CXCR4 [5] = molecular target: T1, CXCR4; settings: value taken from the literature; cited from earlier work
[6] = 1 h p.i. (n=4), in the presence of 50 μg cyclo-(D-Tyr 1-Arg 2-Arg 3-Nal 4-Gly 5), OH1 mice

T1 sequence (P61073 whole entry): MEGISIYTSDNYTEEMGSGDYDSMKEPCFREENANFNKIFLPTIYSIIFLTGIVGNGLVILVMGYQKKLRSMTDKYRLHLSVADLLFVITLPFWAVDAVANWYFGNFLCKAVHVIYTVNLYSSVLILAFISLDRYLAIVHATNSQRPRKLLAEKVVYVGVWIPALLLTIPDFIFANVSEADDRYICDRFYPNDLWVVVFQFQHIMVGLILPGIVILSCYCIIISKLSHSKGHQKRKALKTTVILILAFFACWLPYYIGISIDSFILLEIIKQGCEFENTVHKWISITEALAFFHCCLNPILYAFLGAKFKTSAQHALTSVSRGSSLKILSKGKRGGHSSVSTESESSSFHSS

IC50 (CXCR4 [1]): 44 ± 4 nM
Molecule: CN1C(=O)[C@@H](Cc2ccc(O)cc2)NC(=O)CNC(=O)[C@H](Cc2ccc3ccccc3c2)NC(=O)[C@H](CCCNC(=N)N)NC(=O)[C@H]1CCCNC(=O)c1ccc(CNC(=O)CN2CCN(CC(=O)O)CCN(CC(=O)O)CCN(CC(=O)O)CC2)cc1 [2 b] (cyclo([dY][dNMeOrn]([4Amb-DOTA])R[2Nal]G))

tissue to tissue ratio at 1 h [2]: 3.45 ± 1.45
Blockade, Adrenal glands [3, 6]: 0.87±0.32 %ID g^−1
Blockade, Blood [3, 6]: 2.50±0.64 %ID g^−1
Blockade, Heart [3, 6]: 1.38±0.52 %ID g^−1
Blockade, Intestine [3, 6]: 1.00±0.32 %ID g^−1
Blockade, Kidney [3, 6]: 7.19±1.83 %ID g^−1
Blockade, Liver [3, 6]: 2.27±0.59 %ID g^−1
Blockade, Lung [3, 6]: 3.25±1.06 %ID g^−1
Blockade, Muscle [3, 6]: 0.58±0.21 %ID g^−1
Blockade, Pancreas [3, 6]: 0.75±0.19 %ID g^−1
Blockade, Spleen [3, 6]: 1.03±0.40 %ID g^−1
Blockade, Stomach [3, 6]: 1.40±0.30 %ID g^−1
Blockade, Tumor [3, 6]: 1.88±0.30 %ID g^−1
Biodistribution, Adrenal glands ([3]; 1 h p.i. (n=8), OH1 mice): 0.83±0.55 %ID g^−1
Biodistribution, Blood ([3]; 1 h p.i. (n=8), OH1 mice): 1.08±0.27 %ID g^−1
Biodistribution, Heart ([3]; 1 h p.i. (n=8), OH1 mice): 0.60±0.16 %ID g^−1
Biodistribution, Intestine ([3]; 1 h p.i. (n=8), OH1 mice): 0.45±0.11 %ID g^−1
Biodistribution, Kidney ([3]; 1 h p.i. (n=8), OH1 mice): 3.06±0.63 %ID g^−1
Biodistribution, Liver ([3]; 1 h p.i. (n=8), OH1 mice): 1.85±0.24 %ID g^−1
Biodistribution, Lung ([3]; 1 h p.i. (n=8), OH1 mice): 1.41±0.26 %ID g^−1
Biodistribution, Muscle ([3]; 1 h p.i. (n=8), OH1 mice): 0.38±0.09 %ID g^−1
Biodistribution, Pancreas ([3]; 1 h p.i. (n=8), OH1 mice): 0.30±0.07 %ID g^−1
Biodistribution, Spleen ([3]; 1 h p.i. (n=8), OH1 mice): 0.69±0.09 %ID g^−1
Biodistribution, Stomach ([3]; 1 h p.i. (n=8), OH1 mice): 0.72±0.26 %ID g^−1
Biodistribution, Tumor ([3]; 1 h p.i. (n=8), OH1 mice): 6.16±1.16 %ID g^−1
tumor to organ ratios ([3]; 1 h post-injection): High tumor to organ ratios
Biodistribution, Adrenal glands ([3]; 2 h p.i. (n=3), OH1 mice): 0.50±0.15 %ID g^−1
Biodistribution, Blood ([3]; 2 h p.i. (n=3), OH1 mice): 0.58±0.14 %ID g^−1
Biodistribution, Heart ([3]; 2 h p.i. (n=3), OH1 mice): 0.29±0.10 %ID g^−1
Biodistribution, Intestine ([3]; 2 h p.i. (n=3), OH1 mice): 0.36±0.04 %ID g^−1
Biodistribution, Kidney ([3]; 2 h p.i. (n=3), OH1 mice): 2.07±0.46 %ID g^−1
Biodistribution, Liver ([3]; 2 h p.i. (n=3), OH1 mice): 1.48±0.31 %ID g^−1
Biodistribution, Lung ([3]; 2 h p.i. (n=3), OH1 mice): 2.85±2.69 %ID g^−1
Biodistribution, Muscle ([3]; 2 h p.i. (n=3), OH1 mice): 0.28±0.17 %ID g^−1
Biodistribution, Pancreas ([3]; 2 h p.i. (n=3), OH1 mice): 0.21±0.02 %ID g^−1
Biodistribution, Spleen ([3]; 2 h p.i. (n=3), OH1 mice): 0.65±0.25 %ID g^−1
Biodistribution, Stomach ([3]; 2 h p.i. (n=3), OH1 mice): 0.46±0.12 %ID g^−1
Biodistribution, Tumor ([3]; 2 h p.i. (n=3), OH1 mice): 4.63±1.54 %ID g^−1
tumor uptake on co-injection of competitor ([4]; co-injection of 50 μg AMD3100 per mouse (data not shown)): significantly reduced
tumor uptake on co-injection of competitor ([4]; co-injection of 50 μg cyclo-(-D-Tyr 1-Arg 2-Arg 3-Nal 4-Gly 5) per mouse): significantly reduced
accumulation in CXCR4-expressing tumors ([4]; nude mice bearing OH-1 human small-cell lung cancer xenografts): accumulated in high levels
Molecule: CN1C(=O)[C@@H](Cc2ccc(O)cc2)NC(=O)CNC(=O)[C@H](Cc2ccc3ccccc3c2)NC(=O)[C@H](CCCNC(=N)N)NC(=O)[C@H]1CCCNC(=O)c1ccc(CNC(=O)CN2CCN(CC(=O)O)CCN(CC(=O)O)CCN(CC(=O)O)CC2)cc1 [[^68Ga]2 c, metal not drawn] (cyclo([dY][dNMeOrn]([4Amb-DOTA])R[2Nal]G))

Molecule: cyclo-(-D-Tyr 1-Arg 2-Arg 3-Nal 4-Gly 5) [1 a]
IC50 (CXCR4 [5]): 4.3 ± 1.2 nM
